Data set [1] in a line: Induction of TNFalpha level in C57BL/6J mouse BMDM at 1 nM after 16 hrs by ELISA. In kind it is functional. A digest of the protocol: (§1)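 C57BL/6J bone marrow cells were differentiated 6 days with 40 ng/mL M-CSF in RPMI with 20% FBS, then seeded at 1 × 10⁶ cells/mL in RPMI with 10% FBS. After 24 h, cells were stimulated for 16 h, with nM concentrations based on compound MW. Supernatant cytokines were measured by ELISA.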
For orientation: In an ELISA, binding on a coated surface is turned into a signal by an enzyme label.

A short description of data set [2]: Induction of IL-6 level in C57BL/6J mouse BMDM at 1 nM after 16 hrs by ELISA. In kind it is functional. The essentials:
as §1

In data set [3] the target is Toll-like receptor 4 (Homo sapiens) (UniProt O00206). Nature of the data set: Agonist activity at human TLR4 in human THP1 cells assessed as induction of MyD88 signaling after 18 hrs by ELISA. In kind it is cell-based. Conditions: THP-1. The essentials: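 THP-1 cells were seeded at 10⁵ per well and differentiated to macrophage-like cells with 200 nM TPA for 24 h. Non-adherent cells were washed off, and the remainder rested 1 h in fresh complete RPMI with 10% FCS. Cells were then stimulated for 18 h, and TNF-α, IL-8 and MCP-1 in the supernatants were measured by ELISA.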

For data set [4], the species on record is Homo sapiens. Put plainly: Induction of IL10 release in human DC at 1 ng/ml by Luminex.
Data set [5] deals with THP-1. Put plainly: Induction of MCP1 expression in human THP1 cells after 18 hrs by ELISA. The class given is functional, cell-based. The essentials:
(§2)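 THP-1 cells in RPMI-1640 with 2 mM L-glutamine, antibiotics, 10% FCS; 10⁵ cells/well differentiated with 200 nM TPA for 24 h. Non-adherent cells washed off, 1 h recovery, then stimulated 18 h at indicated concentrations; E. coli Re-LPS or O111:B4 LPS as reference. DMSO stocks diluted in medium, final DMSO ≤0.01%. Supernatants assayed by ELISA.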

The species named for data set [6] is Homo sapiens. Put plainly: Induction of TNFalpha release in human DC at 1 ng/ml by Luminex.
Data set [7] can be described thus: Cytotoxicity against human DC by propidium iodide staining. The essentials:
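Immature monocyte-derived DCs were stimulated with compound across a wide concentration range, and cytotoxicity was assessed by propidium iodide staining.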

A short description of data set [8]: Induction of human DC maturation assessed as upregulation of CD86 at 10 ng/ml after 24 hrs by flow cytometry. In kind it is functional.
The target in data set [9] is Toll-like receptor 4 (Homo sapiens) (UniProt O00206). Nature of the data set: Agonist activity at human TLR4 expressed in HEK293 cells coexpressed with human MD2/CD14 assessed as activation of NFkappaB signaling at 10 ng/ml after 20 to 24 hrs by NFkappaB reporter assay. The class given is cell-based. A digest of the protocol:
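HEK-Blue hTLR4 cells (HEK293 co-transfected with hTLR4/MD-2/CD14), 25000 per well, were stimulated with compound diluted in DMEM with 10% FCS (final DMSO ≤0.005–0.01%) for 20–24 h at 37 °C, 5% CO2. Secreted SEAP in the supernatant was read with QUANTI-Blue at 650 nm. Data were pooled from n = 3 independent experiments, SEM.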
For orientation: A reporter such as luciferase makes a cellular process visible.

Data set [10] concerns THP-1. Nature of the data set: Induction of TNFalpha expression in human THP1 cells after 18 hrs by ELISA. The class given is functional, cell-based. The essentials:
as §2

The species named for data set [11] is Homo sapiens. Put plainly: Induction of IL6 release in human DC at 1 ng/ml by Luminex.
The nature of data set [12]: Induction of human DC maturation assessed as upregulation of MHC class 2 at 10 ng/ml after 24 hrs by flow cytometry. In kind it is functional. On the technique in general: Flow cytometry measures light scatter and fluorescence of single cells or particles in a stream.
Data set [13] in a line: Induction of human DC maturation assessed as upregulation of MHC class 1 at 10 ng/ml after 24 hrs by flow cytometry. The class given is functional.
Data set [14] relates to THP-1. Nature of the data set: Induction of IL8 expression in human THP1 cells after 18 hrs by ELISA. In kind it is functional, cell-based. The essentials: as §2
The species entered for data set [15] is Homo sapiens. Nature of the data set: Induction of IL12 release in human DC at 1 ng/ml by Luminex.
The test system of another data set is BMDM. Put plainly: Induction of IL-6 level in C57BL/6J mouse BMDM after 16 hrs by ELISA. The class given is functional. A digest of the protocol:
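Bone marrow flushed from femur and tibia, erythrocytes lysed (0.88% ammonium chloride, 15 min, 37 °C), differentiated 6 days in RPMI/20% FBS with 40 ng/mL M-CSF. Replated at 1 × 10⁶ cells/mL in RPMI/10% FBS, stimulated after 24 h for 16 h. Nanomolar doses calculated from MW. DMSO stocks diluted in medium, final DMSO ≤0.01%. Supernatant IL-6 by ELISA.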

Structures are written as SMILES. Active and inactive are the calls of the source. The calls are words filed in the database; no cut-off is given here.

Toll-like receptor 4 (Homo sapiens), sequence (O00206 whole entry): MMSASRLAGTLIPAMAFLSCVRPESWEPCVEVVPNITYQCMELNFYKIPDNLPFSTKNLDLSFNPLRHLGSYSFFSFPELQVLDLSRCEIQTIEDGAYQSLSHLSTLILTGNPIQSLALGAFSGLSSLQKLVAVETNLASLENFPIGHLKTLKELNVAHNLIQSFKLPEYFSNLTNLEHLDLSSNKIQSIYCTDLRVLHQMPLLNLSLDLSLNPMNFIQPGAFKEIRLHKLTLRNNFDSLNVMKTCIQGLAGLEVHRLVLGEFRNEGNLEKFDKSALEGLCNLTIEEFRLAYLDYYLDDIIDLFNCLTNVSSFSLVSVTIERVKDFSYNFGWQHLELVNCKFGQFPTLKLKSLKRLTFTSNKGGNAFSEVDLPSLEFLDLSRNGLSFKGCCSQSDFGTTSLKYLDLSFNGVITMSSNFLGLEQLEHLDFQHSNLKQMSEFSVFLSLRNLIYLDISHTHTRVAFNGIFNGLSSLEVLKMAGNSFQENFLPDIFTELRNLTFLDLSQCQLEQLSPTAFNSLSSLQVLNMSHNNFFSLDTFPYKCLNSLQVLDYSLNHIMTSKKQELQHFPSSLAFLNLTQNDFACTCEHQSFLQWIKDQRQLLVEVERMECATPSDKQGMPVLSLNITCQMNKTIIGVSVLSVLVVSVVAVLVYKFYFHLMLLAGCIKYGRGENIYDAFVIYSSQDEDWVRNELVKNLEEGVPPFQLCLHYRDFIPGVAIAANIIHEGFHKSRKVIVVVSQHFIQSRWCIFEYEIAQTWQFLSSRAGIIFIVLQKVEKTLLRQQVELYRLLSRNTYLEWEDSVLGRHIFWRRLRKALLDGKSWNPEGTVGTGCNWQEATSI

As to `CCCCCCCCCCCCCC(=O)O[C@H](CCCCCCCCCCC)CC(=O)N[C@H]1[C@H](OC[C@H]2O[C@H](OP(=O)(O)O)[C@H](NC(=O)C[C@H](O)CCCCCCCCCCC)[C@@H](OC(=O)C[C@H](O)CCCCCCCCCCC)[C@@H]2O)O[C@H](CO)[C@@H](OP(=O)(O)O)[C@@H]1OC(=O)C[C@@H](CCCCCCCCCCC)OC(=O)CCCCCCCCCCCCC`, in data set [1], the Activity stood at 2000 pg/mL.

Take `CCCCCCCCCCCCCC(=O)O[C@H](CCCCCCCCCCC)CC(=O)O[C@@H]1[C@@H](NC(=O)C[C@@H](CCCCCCCCCCC)OC(=O)CCCCCCCCCCC)[C@@H](O[C@H]2O[C@H](COP(=O)(O)O)[C@@H](OC(=O)C[C@H](CCCCCCCCCCC)OC(=O)CCCCCCCCCCC)[C@H](O)[C@@H]2OC)O[C@H](CO)[C@H]1OP(=O)(O)O`: the Activity in [2] is 1500 pg/mL; in data set [1] it was 4000 pg/mL; in [7] it was “Non-toxic”; in the data set with THP-1 [10], “Dose-dependent effect”; in the data set on THP-1 [14] it was “Dose-dependent effect”. Further, the outcome (in data set [3]; in the data set filed under Homo sapiens [4]; in the data set with THP-1 [5]; in the data set filed under Homo sapiens [6]; in data set [8]; in [9]) was Active. Besides, the outcome (in the data set listed under Homo sapiens [11]; in data set [12]; in data set [13]; in the data set filed under Homo sapiens [15]) was Active.

With `CCCCCCCCCCCCCC(=O)O[C@H](CCCCCCCCCCC)CC(=O)O[C@@H]1[C@@H](NC(=O)C[C@@H](CCCCCCCCCCC)OC(=O)CCCCCCCCCCC)[C@@H](O[C@H]2O[C@H](COP(=O)(O)O)[C@@H](OC(=O)C[C@H](CCCCCCCCCCC)OC(=O)CCCCCCCCC)[C@H](O)[C@@H]2OC)O[C@H](CO)[C@H]1OP(=O)(O)O`, the Activity is 1500 pg/mL in data set [2]; 4000 pg/mL in data set [1]; “Non-toxic” in data set [7]; “Dose-dependent effect” with THP-1 [10]; “Dose-dependent effect” in the data set on THP-1 [14]. In addition, the result (in data set [3]; in the data set on THP-1 [5]) was Active.

For `CCCCCCCCCCCCCC(=O)O[C@H](CCCCCCCCCCC)CC(=O)O[C@@H]1[C@@H](NC(=O)C[C@@H](CCCCCCCCCCC)OC(=O)CCCCCCCCCCC)[C@@H](O[C@H]2O[C@H](CO)[C@@H](OC(=O)C[C@H](CCCCCCCCCCC)OC(=O)CCCCCCCCCCC)[C@H](O)[C@@H]2OC)O[C@H](CO)[C@H]1OP(=O)(O)O`, the outcome in the data set listed under Homo sapiens [4], in the data set with THP-1 [5], in the data set filed under Homo sapiens [6], in the data set on THP-1 [10], in the data set listed under Homo sapiens [11] and in the data set with THP-1 [14] was inactive. Also, the result in the data set listed under Homo sapiens [15] was inactive. Moreover, the values for the Activity (in data set [1]; in [7]; in the data set with BMDM) were 500 pg/mL, “Non-toxic” and “Dose-dependent effect”, respectively.

Source of the values: ChEMBL document CHEMBL3352425, “Development of αGlcN(1↔1)αMan-based lipid A mimetics as a novel class of potent Toll-like receptor 4 agonists” (J Med Chem, 2014).
